# Measured values pooled from the literature.
# Compare with care: the assays were run in different laboratories.
# Target: Mitogen-activated protein kinase kinase kinase 9 (MAP3K9, Homo sapiens, UniProt P80192)
# Effect on: enzyme activity
# Action: inhibitor
SMILES,test,conditions,remaining activity
FC(F)c1nc2ccccc2n1-c1nc(N2CCOCC2)nc(N2CCOCC2)n1,,10 µM,86%
Cc1sc(C(=O)NC2COC2)cc1-n1cc(NC(=O)Nc2c(F)cccc2Cl)cn1,,10 µM,87.5%
Cc1nn(CC(F)(F)F)cc1Nc1ncc(Br)c(NCCc2cnc[nH]2)n1,radiometric,1 µM,30%
CCN(CC)c1ccc(C2=NNC(=O)CC2C)cc1[N+](=O)[O-] (stereo not shown),,10 µM,100%
Oc1cccc(-c2nc(N3CCOCC3)c3oc4ncccc4c3n2)c1,,10 µM,65%
O=C(Nc1cnn(-c2csc(C(=O)NC3COC3)c2)c1)Nc1c(F)cccc1Cl,,5 µM,88.5%
COc1cc(Nc2cnc(C#N)c(O[C@H](C)CN(C)C)n2)ncc1-c1cnn(C)c1,radiometric,10 µM,48%
CC(C)(C)c1nc2c(s1)c1nc(N)ncc1c1ccc(NS(=O)(=O)c3c(F)cccc3F)c(F)c12,radiometric,1 µM,66%
O=C(NCCCNc1ccnc(Nc2cccc(NC(=O)N3CCCC3)c2)n1)C1CCC1,radiometric,1 µM,79%
Cc1ccc(C(=O)Nc2ccc(CN3CCN(C)CC3)c(C(F)(F)F)c2)cc1C#Cc1cnc2cccnn12,,23.5 nM,96%
Cc1cnc(NC2CCOCC2)nc1-n1cnc(C(=O)NC(CN)c2cc(F)cc(Cl)c2)c1 (stereo not shown),radiometric,1 µM,94%
CN1CCc2cc(Nc3ncc(C4CC4)c(NCCCNC(=O)C4CCC4)n3)ccc2C1,radiometric,1 µM,14%
CC(C)(O)[C@H]1CC[C@H](Nc2ccc3ncc(-c4cccc(C(F)(F)F)c4)n3n2)CC1,,1 µM,77%
Cc1nn(CC(F)(F)F)cc1Nc1nccc(NCc2ccc(S(N)(=O)=O)cc2)n1,radiometric,1 µM,97%
CC(C)(C)c1nc(-c2cccc(NS(=O)(=O)c3c(F)cccc3F)c2F)c(-c2ccnc(N)n2)s1,radiometric,1 µM,70%
NS(=O)(=O)c1ccc(CNc2ccnc(Nc3cccc(CN4CCOCC4)c3)n2)cc1,radiometric,1 µM,81%
CCCOc1ccc(OC)c(F)c1C(=O)c1ccc(C(=O)N[C@@H]2CNC[C@H]2NC(=O)c2ccc3[nH]ncc3c2)cc1,,10 µM,32%
COc1cc(Cl)c(C(=O)N[C@@H](CN[C@H]2CC[C@@H](N)CC2)Cc2ccc(C#N)cc2)cc1-c1ccc(CN[C@H](C)c2ccc(C)cc2)o1,,1 µM,97%
Cc1nn(CC(F)(F)F)cc1Nc1ncc(C2CC2)c(NCc2ccc(S(N)(=O)=O)cc2)n1,radiometric,1 µM,90%
